ChEMBL document CHEMBL4043195, “Development of water-soluble 3,5-dinitrophenyl tetrazole and oxadiazole antitubercular agents” (Bioorg Med Chem, 2017)
In brackets after ≈: the same amount, converted by molar mass.

Key:
Mycobacterium kansasii [1] = experiment: Antimycobacterial activity against Mycobacterium kansasii 6509/96 incubated for 14 days by micromethod; type: functional; settings: for MIC99: Mycobacterium kansasii, 6509/96, 336 h
How it was run: (§1)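 M. kansasii MIC by micromethod in Sula's semisynthetic medium. Inoculum was a 1.0 McFarland suspension diluted 10^-4, 0.1 mL per well. Compounds were dissolved in DMSO and tested at 32 to 0.03 µM in twofold steps. […] INH and RIF were reference drugs.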

Mycobacterium kansasii [2] = experiment: Antimycobacterial activity against Mycobacterium kansasii CNCTC My 235/80 incubated for 14 days by micromethod; type: functional; settings: for MIC99: Mycobacterium kansasii, CNCTC My 235/80, 336 h; how it was run: as §1
Mycobacterium avium = experiment: Antimycobacterial activity against Mycobacterium avium CNCTC My 330/88 incubated for 14 days by micromethod; type: functional; settings: for MIC99: Mycobacterium avium, CNCTC My 330/88, 336 h
How it was run: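 Micromethod MIC assay in Sula's semisynthetic medium. The inoculum was a 1.0 McFarland suspension diluted 10^-5, with 0.1 mL added per well. Compounds were dissolved in DMSO and tested at 1000 to 1 µM in two-fold steps. Plates were incubated at 37 °C for 14 days. […] INH and RIF were the reference drugs.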

[3] = test system: Mycobacterium tuberculosis; experiment: Antimycobacterial activity against Mycobacterium tuberculosis H37Rv CNCTC My 331/88 incubated for 14 days by micromethod; type: functional; settings: for MIC99: Mycobacterium tuberculosis, H37Rv CNCTC My 331/88, 336 h
How it was run: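 Strain H37Rv was tested in Sula's semisynthetic medium by micromethod. The basic suspension was set to 1.0 McFarland and diluted 10^-3, with 0.1 mL added per well. Compounds were added from DMSO at 32 to 0.03 µM. […] INH and RIF were used as standards.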

[4] = test system: Mycobacterium tuberculosis; experiment: microbe, parasite or virus in culture; settings: isolate 234/2005, 336 h
Caco-2 = experiment: Cytotoxicity against human Caco2 cells assessed as reduction in cell viability incubated for 48 hrs by CellTiter 96 aqueous one solution cell proliferation assay; type: cell-based; settings: Caco-2, 48 h
How it was run: (§2)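 Caco-2, HepG2, A431 and COS-1 cells were exposed 48 h to compound or DMSO vehicle (0.1%) in Opti-MEM reduced-serum medium. MTS reagent was added for 4 h and formazan absorbance read at 490 nm. A 10% SDS toxic control was added 45 min before MTS. Vehicle and SDS were set to 100% and 0% viability; values given as relative viability at 30 µM. Triplicates, repeated at least three times.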

[5] = Cytotoxicity against human HepG2 cells assessed as cell viability at 30 uM incubated for 48 hrs by CellTiter 96 aqueous one solution cell proliferation assay; type: cell-based; settings: read-out: Activity; how it was run: as §2
HepG2 = experiment: Cytotoxicity against human HepG2 cells assessed as reduction in cell viability incubated for 48 hrs by CellTiter 96 aqueous one solution cell proliferation assay; type: cell-based; settings: HepG2, 48 h; how it was run: as §2
[6] = test system: Mycobacterium tuberculosis; experiment: Antimycobacterial activity MDR/XDR against Mycobacterium tuberculosis isolate 8666/2010 incubated for 14 days by micromethod; type: functional; settings: for MIC99: isolate 8666/2010, 336 h
A-431 = experiment: Cytotoxicity against human A431 cells assessed as reduction in cell viability incubated for 48 hrs by CellTiter 96 aqueous one solution cell proliferation assay; type: cell-based; settings: A-431, 48 h; how it was run: as §2
[7] = Solubility in pH 5 acetate buffer by HPLC method; type: physicochemical
How it was run: (§3)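 Salt (15 mg) was shaken 2 h at room temperature in 1 mL 0.05 M citrate pH 3, 1 mL 0.1 M acetate pH 5, or 5 mL PBS pH 7.4. Suspensions were decanted and filtered (0.22 µm PTFE). Citrate and acetate solutions were diluted 500-fold in water/acetonitrile 1:1. Analysis by HPLC with diode-array detection on a C18 column at 30 °C. At least 4 repeats.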

COS-1 = experiment: Cytotoxicity against African green monkey COS1 cells assessed as reduction in cell viability incubated for 48 hrs by CellTiter 96 aqueous one solution cell proliferation assay; type: cell-based; settings: Chlorocebus aethiops, COS-1, 48 h; how it was run: as §2
[8] = test system: Mycobacterium tuberculosis; experiment: Antimycobacterial activity MDR/XDR against Mycobacterium tuberculosis isolate Praha 131 incubated for 14 days by micromethod; type: functional; settings: for MIC99: isolate Praha 131, 336 h
[9] = test system: Mycobacterium tuberculosis; experiment: Antimycobacterial activity MDR/XDR against Mycobacterium tuberculosis isolate 9449/2007 incubated for 14 days by micromethod; type: functional; settings: for MIC99: isolate 9449/2007, 336 h
[10] = Cytotoxicity against African green monkey COS1 cells assessed as cell viability at 30 uM incubated for 48 hrs by CellTiter 96 aqueous one solution cell proliferation assay; type: cell-based; settings: chlorocebus aethiops, COS-1 cells; read-out: Activity; how it was run: as §2
[11] = test system: Mycobacterium tuberculosis; experiment: Antimycobacterial activity MDR/XDR against Mycobacterium tuberculosis isolate 7357/1998 incubated for 14 days by micromethod; type: functional; settings: for MIC99: isolate 7357/1998, 336 h
[12] = Cytotoxicity against human A431 cells assessed as cell viability at 30 uM incubated for 48 hrs by CellTiter 96 aqueous one solution cell proliferation assay; type: cell-based, A-431; settings: read-out: Activity; how it was run: as §2
[13] = test system: Mycobacterium tuberculosis; experiment: Antimycobacterial activity MDR/XDR against Mycobacterium tuberculosis isolate Praha 4 incubated for 14 days by micromethod; settings: isolate Praha 4, 336 h
[14] = test system: Mycobacterium tuberculosis; experiment: Antimycobacterial activity MDR/XDR against Mycobacterium tuberculosis isolate Praha 1 incubated for 14 days by micromethod; type: functional; settings: for MIC99: isolate Praha 1, 336 h
[15] = Solubility in pH 7.4 PBS buffer by HPLC method; type: physicochemical; how it was run: as §3
[16] = Cytotoxicity against human Caco2 cells assessed as cell viability at 30 uM incubated for 48 hrs by CellTiter 96 aqueous one solution cell proliferation assay; type: cell-based; settings: Caco-2 cells, read-out: Activity; how it was run: as §2
[17] = Solubility in pH 3.0 citrate buffer by HPLC method; type: physicochemical; how it was run: as §3
[18] = Solubility in pure water at room temperature by HPLC method; type: physicochemical

Row | Compound | MIC99 (Mycobacterium kansasii [1]) [µM] | MIC99 (Mycobacterium kansasii [2]) [µM] | MIC99 (Mycobacterium avium) [µM] | MIC99 [3] [µM] | other results
1 | O=[N+]([O-])c1cc(CSc2nnc(CCCN3CCOCC3)o2)cc([N+](=O)[O-])c1 | 8 (≈ 3.28 µg/mL) | 8 (≈ 3.28 µg/mL) | 500 (≈ 205 µg/mL) | 8 (≈ 3.28 µg/mL) | –
2 | O=[N+]([O-])c1cc(CSc2nnc(CCCCCN3CCCCC3)o2)cc([N+](=O)[O-])c1 | 32 (≈ 13.9 µg/mL) | 16 (≈ 6.97 µg/mL) | 62.5 (≈ 27.2 µg/mL) | 16 (≈ 6.97 µg/mL) | –
3 | Cl.Cl.O=[N+]([O-])c1cc(CSc2nnc(CCCCCN3CCN(Cc4ccccc4)CC3)o2)cc([N+](=O)[O-])c1 | – | 2 | 32 | 2 | MIC99 [4]: 2 µM; IC50 (Caco-2): > 30 µM; viability at 48 h, 30 µM [5]: 112%; MIC>99 (Mycobacterium kansasii [1]): 2 µM; IC50 (HepG2): > 30 µM; MIC99 [6]: 2 µM; IC50 (A-431): > 30 µM; solubility [7]: 9000 µM; IC50 (COS-1): > 30 µM; MIC99 [8]: 2 µM; MIC99 [9]: 2 µM; viability at 48 h, 30 µM [10]: 99%; MIC99 [11]: 2 µM; viability at 48 h, 30 µM [12]: 86%; MIC99 [13]: 2 µM; MIC99 [14]: 2 µM; solubility [15]: 113 µM; viability at 48 h, 30 µM [16]: 105%; solubility [17]: 18000 µM; solubility [18]: 17100 µM
4 | O=[N+]([O-])c1cc(-c2nnn(CCCN3CCOCC3)n2)cc([N+](=O)[O-])c1 | 16 (≈ 5.81 µg/mL) | 16 (≈ 5.81 µg/mL) | 500 (≈ 182 µg/mL) | 16 (≈ 5.81 µg/mL) | –
5 | CN1CCN(CCCn2nnc(-c3cc([N+](=O)[O-])cc([N+](=O)[O-])c3)n2)CC1 | > 32 | 32 (≈ 12 µg/mL) | 250 (≈ 94.1 µg/mL) | > 32 | –
6 | CC1COc2c(N3CCN(C)CC3)c(F)cc3c(=O)c(C(=O)O)cn1c23 (stereo not drawn) [OFLOXACIN] | – | – | – | – | MIC99 [13]: > 16 µM
7 | O=[N+]([O-])c1cc(CSc2nnc(CCCCCN3CCOCC3)o2)cc([N+](=O)[O-])c1 | 8 (≈ 3.5 µg/mL) | 8 (≈ 3.5 µg/mL) | 125 (≈ 54.7 µg/mL) | 8 (≈ 3.5 µg/mL) | –
8 | NCC[C@H](O)C(=O)N[C@@H]1C[C@H](N)[C@@H](O[C@H]2O[C@H](CN)[C@@H](O)[C@H](O)[C@H]2O)[C@H](O)[C@H]1O[C@H]1O[C@H](CO)[C@@H](O)[C@H](N)[C@H]1O [AMIKACIN] | – | – | – | – | MIC99 [8]: > 32 µM
9 | O=[N+]([O-])c1cc(CSc2nnc(CCCN3CCN(Cc4ccccc4)CC3)o2)cc([N+](=O)[O-])c1 | 2 (≈ 0.997 µg/mL) | 2 (≈ 0.997 µg/mL) | 32 (≈ 16 µg/mL) | 2 (≈ 0.997 µg/mL) | –
10 | CN[C@@H]1[C@H](O[C@H]2[C@H](O[C@H]3[C@H](O)[C@@H](O)[C@H](N=C(N)N)[C@@H](O)[C@@H]3N=C(N)N)O[C@@H](C)[C@]2(O)C=O)O[C@@H](CO)[C@H](O)[C@H]1O [STREPTOMYCIN] | – | – | – | – | MIC99 [6]: > 32 µM; MIC99 [8]: > 32 µM; MIC99 [9]: > 32 µM; MIC99 [11]: > 32 µM; MIC99 [13]: > 32 µM
11 | O=[N+]([O-])c1cc(-c2nnn(CCCN3CCN(Cc4ccccc4)CC3)n2)cc([N+](=O)[O-])c1 | 1 (≈ 0.452 µg/mL) | 2 (≈ 0.905 µg/mL) | 8 (≈ 3.62 µg/mL) | 1 (≈ 0.452 µg/mL) | –
12 | CO[C@H]1/C=C/O[C@@]2(C)Oc3c(C)c(O)c4c(O)c(c(/C=N/N5CCN(C)CC5)c(O)c4c3C2=O)NC(=O)/C(C)=C\C=C\[C@H](C)[C@H](O)[C@@H](C)[C@@H](O)[C@@H](C)[C@H](OC(C)=O)[C@@H]1C [RIFAMPIN] | 0.125 (≈ 0.103 µg/mL) | 0.25 (≈ 0.206 µg/mL) | 32 (≈ 26.3 µg/mL) | 0.25 (≈ 0.206 µg/mL) | MIC99 [4]: > 8 µM; MIC99 [6]: > 8 µM; MIC99 [8]: > 8 µM; MIC99 [9]: > 8 µM; MIC99 [11]: > 8 µM; MIC99 [13]: > 8 µM; MIC99 [14]: > 8 µM
13 | CN1CCN(CCCSc2nnc(-c3cc([N+](=O)[O-])cc([N+](=O)[O-])c3)o2)CC1 | > 32 | 16 (≈ 6.54 µg/mL) | 125 (≈ 51.1 µg/mL) | > 32 | –
14 | O=[N+]([O-])c1cc(CSc2nnc(CCCN3CCCCC3)o2)cc([N+](=O)[O-])c1 | 16 (≈ 6.52 µg/mL) | 16 (≈ 6.52 µg/mL) | 250 (≈ 102 µg/mL) | 16 (≈ 6.52 µg/mL) | –
15 | O=[N+]([O-])c1cc(-c2nnn(CCCN3CCCCC3)n2)cc([N+](=O)[O-])c1 | 16 (≈ 5.78 µg/mL) | 16 (≈ 5.78 µg/mL) | 62.5 (≈ 22.6 µg/mL) | 4 (≈ 1.45 µg/mL) | –
16 | CN1CCN(CCCCCc2nnc(SCc3cc([N+](=O)[O-])cc([N+](=O)[O-])c3)o2)CC1 | > 32 | > 32 | 250 (≈ 113 µg/mL) | 32 (≈ 14.4 µg/mL) | –
17 | O=[N+]([O-])c1cc(-c2nnc(SCCCN3CCCCC3)o2)cc([N+](=O)[O-])c1 | 16 (≈ 6.29 µg/mL) | 32 (≈ 12.6 µg/mL) | 62.5 (≈ 24.6 µg/mL) | 8 (≈ 3.15 µg/mL) | –
18 | CN1CCN(CCCc2nnc(SCc3cc([N+](=O)[O-])cc([N+](=O)[O-])c3)o2)CC1 | > 32 | > 32 | 1000 (≈ 422 µg/mL) | > 32 | –
19 | GENTAMICIN | – | – | – | – | MIC>99 [6]: 2 µM; MIC>99 [8]: > 8 µM; MIC>99 [9]: 1 µM; MIC>99 [11]: 1 µM; MIC>99 [14]: 1 µM
20 | NNC(=O)c1ccncc1 [ISONIAZID] | 4 (≈ 0.549 µg/mL) | > 250 | > 250 | – | –
21 | O=[N+]([O-])c1cc(-c2nnc(SCCCN3CCN(Cc4ccccc4)CC3)o2)cc([N+](=O)[O-])c1 | 0.5 (≈ 0.242 µg/mL) | 1 (≈ 0.485 µg/mL) | 2 (≈ 0.969 µg/mL) | 0.125 (≈ 0.0606 µg/mL) | –
22 | O=[N+]([O-])c1cc(-c2nnc(SCCCN3CCOCC3)o2)cc([N+](=O)[O-])c1 | 16 (≈ 6.33 µg/mL) | 8 (≈ 3.16 µg/mL) | 125 (≈ 49.4 µg/mL) | 8 (≈ 3.16 µg/mL) | –
23 | O=[N+]([O-])c1cc(CSc2nnc(CCCCCN3CCN(Cc4ccccc4)CC3)o2)cc([N+](=O)[O-])c1 | 2 (≈ 1.05 µg/mL) | – | – | – | MIC>99 (Mycobacterium kansasii [2]): 2 µM (≈ 1.05 µg/mL); MIC>99 (Mycobacterium avium): 16 µM (≈ 8.43 µg/mL); MIC>99 [3]: 1 µM (≈ 0.527 µg/mL)
